Experiment [1] in a line: Lipid binding of furin-site mutant vs wild-type Dlp^core. To be noted: furin sites destroyed: K398Q, K399A, R402Q, R438Q, R441A.
In experiment [2] the test system is GFP-Wingless. Briefly: Solubilisation of GFP-Wingless in serum-free S2 cell medium. The format is cell-based, Drosophila. Particulars: conditioned medium from S2 cells expressing Dlp^ΔGPI-V5 added to S2 cells expressing GFP-Wingless, 12hrs, concentrated 20-fold, Western blot.
The test system of experiment [3] is GFP-Wingless. In words: Colocalisation with morphotrap-enriched GFP-Wingless in wing discs. Format: in vivo, Drosophila. Particulars: n=4 (Dlp^ΔGPI-V5), n=13 (ApoL), n=10 (Hrs). In short, it runs like this:
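For ApoL and Hrs, morphotrap is driven by dpp-Gal4 and the endogenous proteins are immunostained. For Dlp ΔGPI-V5, morphotrap is driven by dpp-LexA and Dlp by wg-Gal4, limited to 24 h with Gal80ts (18°C rearing, 29°C shift). Confocal imaging; colocalisation scored where domains intersect; SD; three repeats.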

A further experiment has as its system Wingless. To be noted: ref [13],[14]; cited from earlier work.

These results are taken from article PMC7610841 (Nature, 2020).

B1: furin mutant form: Dlp^core form where both furin sites were destroyed (protein)
chain: DQFSPNCSAVTHIFQARGIDAIEIPQKPSNERVLRYCESPSVGTCCTYNMETRMAMQSRQQLEGHTKDQISRMSGILGSKATKFKDIFTALLKESRTQFNSMFIRTYGVIYERNSYVFSDLFKELETYFANGRVDLLEVMDKFFNTLYQKMFTVLNTQYTFDENYMRCVSEHMKELKPFGDVPDKLSVQIKRSFVATRTYGQALTTASEVAKKVLNVRLNADCTGALTKMQHCGACKGYTEKPCTNYCVNVIKGCLHYQHEFDSEWENFAMAMDKVAERLLGSFNIVMVVEPLNIKISEAIMNFQDSGQDITNRVFQGCGRPKLQAMKQSISPKLQGVQILNARSPVEADTLDIDETLDEAIVLQERAAAEPGSQETSAQQSQEQGVGKSGNGGGGGGGNNRRQQQRRKQQQQRRKQQNNRDDNDDDDNESGGGREPILDRIVRDIRQRVKDYKKFWSNLPHSVCSNEDIASSSDVDGMCWNGHTIDRYMHSITTEHGSNPEFTGNPASTKQTAQMASQLSHLKNAIVHLRNAYNGQDVEWSEQ
modifications: left off: Twin-Strep, C-terminal, cleaved
Regarding B1, the “lipid binding behaviour vs wild-type form” value in experiment [1] is “No difference in lipid binding behaviour”.

B2: Dlp^ΔGPI: secreted form of Dlp lacking its membrane anchor, amino acids 53-723 (protein)
chain: PQVAALAAPNPAGGVAGSSIIDQFSPNCSAVTHIFQARGIDAIEIPQKPSNERVLRYCESPSVGTCCTYNMETRMAMQSRQQLEGHTKDQISRMSGILGSKATKFKDIFTALLKESRTQFNSMFIRTYGVIYERNSYVFSDLFKELETYFANGRVDLLEVMDKFFNTLYQKMFTVLNTQYTFDENYMRCVSEHMKELKPFGDVPDKLSVQIKRSFVATRTYGQALTTASEVAKKVLNVRLNADCTGALTKMQHCGACKGYTEKPCTNYCVNVIKGCLHYQHEFDSEWENFAMAMDKVAERLLGSFNIVMVVEPLNIKISEAIMNFQDSGQDITNRVFQGCGRPKLKKMKRSISPKLQGVQILNARSPVEADTLDIDETLDEAIVLRERRAAEPGSQETSAQQSQEQGVGKSGNGGGGGGGNNRRQQQRRKQQQQRRKQQNNRDDNDDDDNESGGGREPILDRIVRDIRQRVKDYKKFWSNLPHSVCSNEDIASSSDVDGMCWNGHTIDRYMHSITTEHGSNPEFTGNPASTKQTAQMASQLSHLKNAIVHLRNAYNGQDVEWSEQEELPYAGSGAGSGSGSEDDEDDDEGSGLGPFEPSHKPDVERPSVDADNDDDEDAGGRGHMPTHTSRPTSGVDDKNPLIHTTHFDQDHNDLDEDHRQLDEDEDTDAG
modifications: left off: V5, C-terminal, kept
Turning to B2, the “solubilisation of GFP-Wingless, added conditioned medium” value is recorded as “A similar effect was seen” in the experiment on GFP-Wingless [2] and “stabilises GFP-Wingless in solution” in the experiment with GFP-Wingless [2] (listed as Dlp^ΔGPI-V5). In addition, in the experiment with GFP-Wingless [3], the “colocalisation with morphotrap-enriched GFP-Wingless” value is “colocalizes”. The “binding to Wingless” value with Wingless is “known to bind Wingless”.
